For 19 molecules, ID50, CC50 and EC50 results are on record in ChEMBL document CHEMBL1141224, “Parallel solution-phase and microwave-assisted synthesis of new S-DABO derivatives endowed with subnanomolar anti-HIV-1 activity” (J Med Chem, 2005).

Assay [1] deals with Human immunodeficiency virus type 1 reverse transcriptase (Human immunodeficiency virus 1), Q72547 [Y181I]. Briefly: Inhibition of Y181I mutant HIV1 reverse transcriptase by [3H]dTTP poly(rA)/oligo(dT) incorporation at 400 uM. The procedure, abridged:
(§1)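 RNA-dependent DNA polymerase assay of recombinant RT at 5–10 nM. Template: poly(rA)/oligo(dT) (0.3 μM 3'-OH ends) with 10 μM [3H]-dTTP. Run 10 min at 37 °C with increasing inhibitor. TCA-precipitated product was counted on GF/C filters. Highest concentration tested was 400 μM.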

A further assay deals with MT4. Briefly: Cytotoxicity against MT4 cells by MTT method. Format: functional. The following applies: Homo sapiens. The procedure, abridged: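 Mock-infected MT-4 cells exposed to graded drug concentrations. Viability assessed by MTT colorimetric method at day 5. CC50 is the concentration causing 50% death of noninfected cells. Mean of at least two experiments.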
Assay [2] has as its system Human immunodeficiency virus 1. The assay is described as follows: Antiviral activity against HIV1 IRLL98 mutant strain infected MT4 cells by MTT method. It is filed as functional, organism-based. The note with it: Human immunodeficiency virus 1, IRLL98, MT4. The procedure, abridged: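 MT-4 cells infected with the HIV-1 mutant strain, or mock-infected for cytotoxicity, in the presence of a range of drug concentrations. Viable cells were counted by MTT colorimetric assay on day 5 post-infection. EC50 is the concentration that blocks 50% of HIV-induced cell death. Values are the mean of at least two experiments. IRLL98 carries RT mutations K101Q, Y181C and G190A, plus NRTI mutations.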
A general note: Formazan colour is commonly taken as a measure of viable cells.

For assay [3], the system named is Human immunodeficiency virus type 1 reverse transcriptase (Human immunodeficiency virus 1), Q72547 [K103N].
Assay [4] concerns the target Human immunodeficiency virus type 1 reverse transcriptase (Human immunodeficiency virus 1) (UniProt Q72547).
Assay [5] deals with Human immunodeficiency virus 1. The assay is described as follows: Antiviral activity against HIV1 K103N mutant strain infected MT4 cells by MTT method. It is filed as functional, organism-based. The note with it: Human immunodeficiency virus 1, K103N.
Assay [6] concerns Human immunodeficiency virus 1. Briefly: Antiviral activity against HIV1 Y188L mutant strain infected MT4 cells by MTT method. Format: functional, organism-based. The following applies: Human immunodeficiency virus 1, Y188L, MT4.
Assay [7] deals with Human immunodeficiency virus 1. The assay is described as follows: Antiviral activity against wild type HIV1 NL4-3 infected MT4 cells by MTT method. It is filed as functional, organism-based. The note with it: Human immunodeficiency virus 1, NL4-3, MT4. The procedure, abridged: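 MT-4 lymphoid cells infected with HIV-1 NL4-3 in the presence of graded drug concentrations. Viable cells counted by MTT colorimetric assay at day 5 post-infection. EC50 is the concentration protecting 50% of cells from HIV-induced death. Mean of at least two experiments.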

The test system of assay [8] is Human immunodeficiency virus type 1 reverse transcriptase (Human immunodeficiency virus 1), Q72547 [K103N]. Briefly: Inhibition of K103N mutant HIV1 reverse transcriptase by [3H]dTTP poly(rA)/oligo(dT) incorporation at 400 uM. The essentials:
as §1

In assay [9] the target is Human immunodeficiency virus type 1 reverse transcriptase (Human immunodeficiency virus 1) (UniProt Q72547). Briefly: Inhibition of wild type HIV1 reverse transcriptase by [3H]dTTP poly(rA)/oligo(dT) incorporation at 400 uM. The essentials: as §1

Each structure is given as a SMILES string. The source made the active and inactive calls. The rule behind the calls is not given here. Where only a bound is given, the exact number is not on record here.

A word on the CC50: it is the concentration that lowers cell viability or growth by half. A low value points to harm at low concentration. One may read the EC50 as the midpoint of the concentration-response curve. High values mean a need for much substance, low ones an effect from little substance. Take `Cc1c(O)nc(SCc2ccc(Br)cc2)nc1Cc1c(Cl)cccc1Cl`: in assay [1], the ID50 entry was “inactive”. Moreover, the CC50 in the assay with MT4 was 13 µM. Also, the EC50 is greater than 53 µM in [2], greater than 53 µM in assay [5], greater than 53 µM in assay [6] and 0.79 µM in assay [7]. Besides, the ID50 came out at 9 µM in assay [3] and 0.39 µM in assay [4].

For `Cc1c(O)nc(SCc2ccccc2)nc1Cc1c(Cl)cccc1Cl`, in assay [1], the ID50 result was “inactive”. This molecule came in with a CC50 with MT4 greater than 64 µM. The EC50 in [2] was greater than 64 µM; in [5] it was greater than 64 µM; in [6], greater than 64 µM; in assay [7] it was 0.83 µM. Moreover, the ID50 was determined as 350 µM in assay [3] and 2.5 µM in assay [4].

As for `Cc1c(O)nc(S(=O)(=O)Cc2ccc(Br)cc2)nc1Cc1c(Cl)cccc1Cl`, the ID50 result in assay [1], in assay [8] and in assay [9] was “inactive” each time. For the same molecule, the 50% cytotoxic concentration (CC50) in the assay with MT4 is greater than 50 µM. The EC50 in assay [2], in assay [5], in [6] and in assay [7] was greater than 50 µM throughout.

In turn, `Cc1cn([C@H]2C[C@H](N=[N+]=[N-])[C@@H](CO)O2)c(=O)[nH]c1=O` [ZIDOVUDINE] gave a CC50 with MT4 of 3.7 µM. For the same molecule, the concentration giving a half-maximal response (EC50) in assay [2] came to 0.008 µM; in assay [5], 0.003 µM; in [6], 0.003 µM; in assay [7], 0.003 µM.

In the case of `Cc1c(Cc2c(F)cccc2F)nc(SCc2ccc([N+](=O)[O-])cc2)[nH]c1=O`, the ID50 result in assay [1], in assay [8] and in assay [9] was “inactive” throughout. The molecule also displayed a CC50 in the assay with MT4 greater than 62 µM. The EC50 in assay [2] was greater than 62 µM; in [5] it was greater than 62 µM; in [6], greater than 62 µM; in [7], 0.074 µM.

With `Cc1c(O)nc(SCc2ccc(C#N)cc2)nc1Cc1c(F)cccc1F`, the ID50 entry in assay [1] and in assay [8] was “inactive” each time. In the assay with MT4, this molecule had a CC50 greater than 65 µM. The EC50 in assay [2] was greater than 65 µM; in [5], greater than 65 µM; in assay [6], greater than 65 µM; in assay [7], 0.052 µM. In assay [4], this molecule displayed an ID50 of 0.76 µM.

With `Cc1c(O)nc(SCc2ccc(C#N)cc2)nc1Cc1c(Cl)cccc1Cl`, the ID50 result in [1] and in assay [8] was “inactive” throughout. In the assay on MT4, this molecule gave a CC50 greater than 60 µM. Moreover, the EC50 in [2] is 1 µM; in assay [5], 0.1 µM; in [6] it was greater than 60 µM; in assay [7], 0.17 µM. The ID50 in [4] was found to be 103 µM.

Consider `Cc1c(O)nc(SCc2ccc(F)cc2)nc1Cc1c(Cl)cccc1Cl`, for which the ID50 result in assay [1] and in assay [8] was “inactive” each time. The CC50 in the assay on MT4 is greater than 61 µM. The EC50 in [2] is 2.7 µM; in assay [5], 27 µM; in [6], greater than 61 µM; in assay [7], 0.11 µM. The molecule further returned an ID50 in [4] of 16 µM.

Regarding `Cc1c(O)nc(SCc2ccc3c(c2)OCO3)nc1Cc1c(Cl)cccc1Cl`, the ID50 entry in [1] and in assay [8] was “inactive” each time. Besides, the CC50 with MT4 is greater than 57 µM. Also, the EC50 in assay [2] came out at 0.51 µM; in assay [5] it was 5.3 µM; in [6], 33 µM; in [7], 0.12 µM. The ID50 in [4] was 0.5 µM.

Take `Cc1c(O)nc(SCc2cccc(C#N)c2)nc1Cc1c(Cl)cccc1Cl`: the ID50 entry in assay [1] and in [8] was “inactive” throughout. For the same molecule, the CC50 with MT4 is greater than 60 µM. Moreover, the EC50 in assay [2] was 5 µM; in assay [5], greater than 60 µM; in [6], greater than 60 µM; in [7], 0.89 µM. Also, in assay [4], the ID50 was found to be 9.5 µM.

Consider `COc1ccc(CSc2nc(O)c(C)c(Cc3c(Cl)cccc3Cl)n2)cc1OC`, for which the ID50 result in assay [1] and in assay [8] was “inactive” each time. Also, the CC50 in the assay with MT4 is greater than 55 µM. Also, the EC50 in [2] was 0.93 µM; in [5], 10 µM; in assay [6] it was greater than 55 µM; in [7], 0.2 µM. For the same molecule, the ID50 in assay [4] worked out at 1.2 µM.

In the assay with MT4, `O=C1Nc2ccc(Cl)cc2[C@@](C#CC2CC2)(C(F)(F)F)O1` [EFAVIRENZ] displayed a CC50 greater than 0.32 µM. The EC50 turned out to be 0.2 µM in [2] and 0.057 µM in assay [5].

Take `COc1ccc(CSc2nc(O)c(C)c(Cc3c(F)cccc3F)n2)cc1`: the ID50 entry in assay [1] was “inactive”. This molecule had a CC50 in the assay with MT4 greater than 64 µM. In addition, the EC50 in assay [2] was 0.69 µM; in [5], 0.69 µM; in assay [6], 10 µM; in assay [7] it was 0.026 µM. Also, the ID50 in [3] came out at 3.5 µM; in assay [4], 0.007 µM.

Regarding `Cc1c(O)nc(SCc2ccc3c(c2)C(=O)c2ccccc2C3=O)nc1Cc1c(Cl)cccc1Cl`, the ID50 result in [1] and in assay [8] was “inactive” throughout. The CC50 in the assay with MT4 is greater than 48 µM. In addition, the EC50 in assay [2] was greater than 48 µM; in [5], greater than 48 µM; in assay [6] it was greater than 48 µM; in [7], 13 µM. Moreover, the ID50 in assay [4] was 3.5 µM.

`CCOc1ccc(CSc2nc(O)c(C)c(Cc3c(Cl)cccc3Cl)n2)cc1`: the ID50 result in [1] and in [8] was “inactive” each time. The same molecule came in with a CC50 with MT4 greater than 58 µM. For the same molecule, the EC50 was 1.9 µM in assay [2], greater than 58 µM in assay [5], greater than 58 µM in assay [6] and 0.25 µM in assay [7]. Besides, in assay [4], the ID50 was determined as 2 µM.

For `COc1ccc(CSc2nc(O)c(C)c(Cc3c(Cl)cccc3Cl)n2)c(OC)c1`, the ID50 result in [1] and in [8] was “inactive” each time. This molecule gave a CC50 with MT4 greater than 55 µM. For the same molecule, the EC50 in [2] was greater than 55 µM; in assay [5] it was greater than 55 µM; in assay [6] it was greater than 55 µM; in assay [7] it was 1.33 µM. In [4], this molecule yielded an ID50 of 25 µM.

As for `Cc1c(O)nc(SCc2ccc(Cl)cc2)nc1Cc1c(Cl)cccc1Cl`, the ID50 entry in assay [1] and in assay [8] was “inactive” in each case. The CC50 in the assay on MT4 was greater than 59 µM. Moreover, the half-maximal effective concentration (EC50) was 2.1 µM in assay [2], greater than 59 µM in assay [5], greater than 59 µM in assay [6] and 0.47 µM in [7]. The same molecule had an ID50 in assay [4] of 20 µM.

Take `COc1cc(CSc2nc(O)c(C)c(Cc3c(Cl)cccc3Cl)n2)cc(OC)c1`: the ID50 result in [1] and in assay [8] was “inactive” each time. Also, in the assay on MT4, the CC50 was greater than 55 µM. Also, the EC50 in assay [2] was greater than 55 µM; in [5], greater than 55 µM; in assay [6] it was greater than 55 µM; in assay [7] it was 33 µM. Further, the ID50 in assay [4] was 256 µM.

As to `Cc1c(O)nc(SCc2cccc(F)c2)nc1Cc1c(Cl)cccc1Cl`, the ID50 entry in assay [1] is “inactive”. The molecule further returned a CC50 in the assay on MT4 greater than 61 µM. Also, the EC50 in assay [2] was 2.2 µM; in assay [5], greater than 61 µM; in assay [6], greater than 61 µM; in assay [7], 0.15 µM. The ID50 in assay [3] was 35 µM; in assay [4], 2 µM.
